These results are taken from PubChem BioAssay AID652011 (Sanford-Burnham Center for Chemical Genomics, 2013).

“And” between values parts separate entries of the source, which are not always exact repeats. Identical values can stand only once.

Broadly, the inhibition is the change of the read-out against control, counted positive when it falls.

Chain of Endothelial PAS domain-containing protein 1 (Homo sapiens) (Q99814 whole entry, looked up, the tested form may be a part): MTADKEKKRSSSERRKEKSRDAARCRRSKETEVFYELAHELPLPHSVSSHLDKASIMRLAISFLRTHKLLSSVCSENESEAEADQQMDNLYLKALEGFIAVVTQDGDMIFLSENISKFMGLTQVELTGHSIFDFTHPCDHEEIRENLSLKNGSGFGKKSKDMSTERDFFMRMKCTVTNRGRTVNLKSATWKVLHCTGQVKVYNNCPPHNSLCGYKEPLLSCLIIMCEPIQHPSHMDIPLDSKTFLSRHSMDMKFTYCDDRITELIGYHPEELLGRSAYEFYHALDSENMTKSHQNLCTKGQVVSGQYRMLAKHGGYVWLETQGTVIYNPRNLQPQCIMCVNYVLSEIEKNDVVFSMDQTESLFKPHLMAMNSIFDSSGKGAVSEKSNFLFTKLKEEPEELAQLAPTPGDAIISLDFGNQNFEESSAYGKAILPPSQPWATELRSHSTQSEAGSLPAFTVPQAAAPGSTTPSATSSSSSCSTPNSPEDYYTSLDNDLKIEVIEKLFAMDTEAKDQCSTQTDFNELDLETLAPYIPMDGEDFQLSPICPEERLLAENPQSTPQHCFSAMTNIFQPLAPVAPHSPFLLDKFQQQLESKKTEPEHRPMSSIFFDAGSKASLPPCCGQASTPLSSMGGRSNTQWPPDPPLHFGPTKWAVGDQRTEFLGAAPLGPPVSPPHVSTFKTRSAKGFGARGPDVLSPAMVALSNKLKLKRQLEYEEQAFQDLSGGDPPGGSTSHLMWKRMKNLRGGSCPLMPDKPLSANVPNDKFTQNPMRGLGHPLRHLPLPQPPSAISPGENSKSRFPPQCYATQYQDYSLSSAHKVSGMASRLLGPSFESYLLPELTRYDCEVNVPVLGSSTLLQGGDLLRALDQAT

This test deals with Endothelial PAS domain-containing protein 1 (Homo sapiens) (UniProt Q99814). Kind of test: HIF reporter inhibition across pancreatic and renal lines – cell-based, luminescence, MIAPaCa-2, 786-0, panel, SAR follow-up (AID 652011). As to conditions: MIAPaCa-2/PANC HIF reporter, luciferase luminescence, desferoxamine, overnight, HIF2a PANC, run 2; at 99 µM (top of the series). In a few lines:
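Also added: desferoxamine added before compound. Dosing: compounds from 10 mM and 0.3125 mM stocks, 1% DMSO final. Timing: overnight seeding and compound exposure, 37 °C, 5% CO2, 10-min detection. Detection: luciferase luminescence with One-Glo reagent.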
`CC(C)(C)c1ccc(-c2noc(CCC(=O)N3CCOCC3)n2)cc1`: the inhibition amounted to 32.4%. As to `CC(C)(C)c1ccc(-c2noc(CCC(=O)NCC3CCCO3)n2)cc1` (centres undefined), the inhibition is 16.7%. With `COc1ccccc1NC(=O)CCc1nc(-c2ccc(C(C)(C)C)cc2)no1`, the inhibition was 123%. Take `CCNC(=O)CCc1nc(-c2cccc(OC)c2)no1`: the inhibition was -12.7%. With `COc1cccc(NC(=O)CCc2nc(-c3ccc(C(C)(C)C)cc3)no2)c1` the figure was 131%. With `CCCCc1ccc(-c2noc(CCC(=O)NC(C)(C)C)n2)cc1` the figure was 89%; with `CCNC(=O)CCc1nc(-c2ccc(C(C)(C)C)cc2)no1`, 84.7% and 55.9%; with `CCc1ccc(-c2noc(CCC(=O)NC(C)(C)C)n2)cc1`, -22.9%. Regarding `CC(C)(C)c1ccc(-c2noc(CCC(=O)N3CCCCC3)n2)cc1`, the inhibition came to 106%.
